Measurements from ChEMBL document CHEMBL3526140, “Prediction of human intestinal absorption of the prodrug temocapril by in situ single-pass perfusion using rat intestine with modified hydrolase activity” (Drug Metab Dispos, 2011).

Assays:
Jejunum [1] = test: Intracellular drug level in Wistar rat jejunum at 100 uM at pH 6.4 by in-situ single-pass perfusion method; assay type: ADME, tissue-based; details: in vivo
Outline: (§1)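 Rats fasted 18–24 h, anesthetized with intraperitoneal pentobarbital. Isolated cannulated jejunal segment kept at 37°C in Krebs–Henseleit buffer with 3% BSA and 10 mM glucose. Vascular perfusion with Krebs–Henseleit (pH 7.4) at 2.5 ml/min. Lumen perfused at 0.2 ml/min with phosphate buffer (pH 5.4, 6.4 or 7.4) containing 100 µM drug plus FD-4. Luminal and vascular samples assayed by HPLC (UV 258 nm). Parameters normalized to 10 cm intestine. Mean ± S.D., n = 3–6.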

[2] = Drug hydrolysis in Wistar rat jejunal S9 fraction assessed as rate of hydrolysis per mg protein; assay type: ADME, Jejunum
Outline: (§2)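 Duodenal or jejunal mucosa from fasted rats homogenized in 50 mM HEPES (pH 7.4) with 1.15% KCl; S9 is the 9000 g supernatant. S9 pre-incubated 5 min at 37°C, then drug added at 10–500 µM final (1% DMSO). Run for 20 min, stopped with acetonitrile, temocaprilat formed measured by HPLC. Km and Vmax from Michaelis–Menten nonlinear fit. Inhibitor (1 mM BNPP) pre-incubated 5 min. Results as % of control.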

Jejunum [3] = test: Intracellular drug level in Wistar rat jejunum assessed as temocaprilat level pre-perfused with 400 uM CES inhibitor BNPP at 100 uM at pH 6.4 by in-situ single-pass perfusion method; assay type: ADME, tissue-based; details: in vivo, pH 6.4, 100 µM
Outline: (§3)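 Same in situ jejunal single-pass perfusion, with carboxylesterase blocked by pre-perfusing the lumen with 400 µM BNPP for 40 min. Then 100 µM drug in luminal phosphate buffer (pH 5.4 or 6.4) at 0.2 ml/min. Vascular Krebs–Henseleit (pH 7.4) at 2.5 ml/min. Luminal, vascular and tissue levels measured by HPLC. Rates are luminal disappearance and appearance in lumen or mesenteric vein. Mean ± S.D., n = 3.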

Jejunum [4] = test: Intracellular drug level in Wistar rat jejunum pre-perfused with 400 uM CES inhibitor BNPP at 100 uM at pH 6.4 by in-situ single-pass perfusion method; assay type: ADME, tissue-based; details: in vivo, pH 6.4, 100 µM; outline: as §3
Jejunum [5] = test: Drug uptake in Wistar rat jejunum pre-perfused with 400 uM CES inhibitor BNPP assessed as rate of drug appearance at 100 uM at pH 5.4 by in-situ single-pass perfusion method; assay type: ADME, tissue-based; details: in vivo, pH 5.4, 100 µM; outline: as §3
Jejunum [6] = test: Drug hydrolysis in intact Wistar rat jejunum mucosal homogenate at 500 uM assessed per mg protein in presence of 1000 uM CES inhibitor BNPP; assay type: ADME, tissue-based; details: tissue homogenate
Outline: (§4)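 Jejunal mucosal homogenate or S9 (HEPES pH 7.4/KCl) taken from intact jejunum, or after 40 min perfusion with or without 400 µM BNPP. Protein at 400 µg/ml incubated at 37°C with 500 µM drug. Added BNPP (100 or 1000 µM) pre-incubated 5 min. Temocaprilat formed measured by HPLC and given as nmol/min/mg protein and % of control. Mean ± S.D., n = 4.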

Jejunum [7] = test: Drug hydrolysis in perfused Wistar rat jejunum mucosal homogenate at 500 uM assessed per mg protein; assay type: ADME, tissue-based; details: tissue homogenate; outline: as §4
[8] = Drug hydrolysis in Wistar rat duodenal S9 fraction; assay type: ADME, Duodenum; outline: as §2
Jejunum [9] = test: Intracellular drug level in Wistar rat jejunum treated with Temocaprilat at 100 uM at pH 5.4 by in-situ single-pass perfusion method; assay type: ADME, tissue-based; details: in vivo, pH 5.4, 100 µM
[10] = Drug hydrolysis in intact Wistar rat jejunal S9 fraction at 500 uM assessed per mg protein in presence of 1000 uM CES inhibitor BNPP; assay type: ADME, Jejunum; details: s9, 500 µM; outline: as §4
Jejunum [11] = test: Drug uptake in Wistar rat jejunum pre-perfused with 400 uM CES inhibitor BNPP assessed as rate of drug disappearance at 100 uM at pH 6.4 by in-situ single-pass perfusion method; assay type: ADME, tissue-based; details: in vivo; outline: as §3
Jejunum [12] = test: Drug uptake in Wistar rat jejunum pre-perfused with 400 uM CES inhibitor BNPP assessed as rate of temocaprilat disappearance at 100 uM at pH 5.4 by in-situ single-pass perfusion method; assay type: ADME, tissue-based; details: in vivo, pH 5.4, 100 µM; outline: as §3
[13] = Drug hydrolysis in Wistar rat jejunal S9 fraction; assay type: ADME, Jejunum; outline: as §2
Jejunum [14] = test: Apparent absorption clearance in Wistar rat jejunum at 100 uM at pH 5.4 by in-situ single-pass perfusion method; assay type: ADME, tissue-based; details: in vivo, pH 5.4, 100 µM; outline: as §1
[15] = Permeability in Wistar rat jejunum pre-perfused with 400 uM CES inhibitor BNPP at 100 uM at pH 6.4 by in-situ single-pass perfusion method; assay type: ADME, tissue-based; details: other: in-situ single-pass perfusion of the jejunum, pH 6.4, with BNPP (CES inhibitor) 400 uM, read-out: Peff (converted)
Outline: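 Fasted, pentobarbital-anesthetized rats. Jejunum pre-perfused with BNPP (400 µM) for 40 min to inhibit CES. Lumen then perfused at 0.2 ml/min with 100 μM drug in phosphate buffer (pH 5.4 or 6.4). Vascular side received Krebs–Henseleit buffer (pH 7.4) at 2.5 ml/min. Luminal drug quantified by HPLC; Peff normalized to 10 cm segment; mean ± S.D., n = 3.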

[16] = Drug hydrolysis in intact Wistar rat jejunal S9 fraction at 500 uM assessed per mg protein; assay type: ADME, Jejunum; details: s9, 500 µM; outline: as §4
Jejunum [17] = test: Drug hydrolysis in perfused Wistar rat jejunum mucosal homogenate at 500 uM assessed per mg protein in presence of 400 uM CES inhibitor BNPP; assay type: ADME, tissue-based; details: tissue homogenate; outline: as §4
[18] = Drug hydrolysis in Wistar rat duodenal S9 fraction in presence of 1 mM CES inhibitor BNPP; assay type: ADME, Duodenum; outline: as §2
Jejunum [19] = test: Apparent hydrolytic clearance in Wistar rat jejunum at 100 uM at pH 7.4 by in-situ single-pass perfusion method; assay type: ADME, tissue-based; details: in vivo; outline: as §1
[20] = Permeability in Wistar rat jejunum at 100 uM at pH 7.4 by in-situ single-pass perfusion method; assay type: ADME, tissue-based; details: other: in-situ single-pass perfusion of the jejunum, read-out: Peff (converted)
Outline: (§5)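 Rats fasted 18–24 h and anesthetized with intraperitoneal pentobarbital. Jejunal loop perfused at 0.2 ml/min with phosphate buffer (pH 5.4, 6.4 or 7.4) containing 100 μM drug and FD-4 (0.1 mg/ml). Vascular perfusate was Krebs–Henseleit bicarbonate buffer (pH 7.4) at 2.5 ml/min, segment kept at 37°C. Drug and metabolite measured by HPLC (UV 258 nm). Peff normalized to 10 cm intestine; mean ± S.D., n = 3–6.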

Jejunum [21] = test: Apparent absorption clearance in Wistar rat jejunum at 100 uM at pH 6.4 by in-situ single-pass perfusion method; assay type: ADME, tissue-based; details: in vivo; outline: as §1
Jejunum [22] = test: Drug uptake in Wistar rat jejunum pre-perfused with 400 uM CES inhibitor BNPP assessed as rate of temocaprilat appearance at 100 uM at pH 6.4 by in-situ single-pass perfusion method; assay type: ADME; details: in vivo, pH 6.4, 100 µM; outline: as §3
[23] = Permeability in Wistar rat jejunum at 100 uM at pH 5.4 by in-situ single-pass perfusion method; assay type: ADME, tissue-based; details: other: in-situ single-pass perfusion of the jejunum, read-out: Peff (converted); outline: as §5
Jejunum [24] = test: Apparent hydrolytic clearance in Wistar rat jejunum pre-perfused with 400 uM CES inhibitor BNPP at 100 uM at pH 6.4 by in-situ single-pass perfusion method; assay type: ADME, tissue-based; details: in vivo, pH 6.4, 100 µM; outline: as §3
Jejunum [25] = test: Intracellular drug level in Wistar rat jejunum at 100 uM at pH 5.4 by in-situ single-pass perfusion method; assay type: ADME, tissue-based; details: in vivo; outline: as §1
Jejunum [26] = test: Drug uptake in Wistar rat jejunum mesenteric vein assessed as rate of drug appearance at 100 uM by in-situ single-pass perfusion method; assay type: ADME, tissue-based; details: in vivo; outline: as §1

With CCOC(=O)[C@H](CCc1ccccc1)N[C@H]1CS[C@H](c2cccs2)CN(CC(=O)O)C1=O [TEMOCAPRIL] as the molecule, how does the Drug uptake (Jejunum [1]) read?
The Drug uptake was 1.83 nmol/g.

And the Vmax [2]?
Its Vmax is 5.11 nmol/min/mg.

What about the Drug uptake (Jejunum [3]) of the same molecule?
Its Drug uptake is 14.6 nmol/g.

What about the Drug uptake (Jejunum [4]) of the same molecule?
The Drug uptake was 15.4 nmol/g.

And the CL (Jejunum [5])?
The CL was 0.862 nmol/min.

What about the Drug degradation (Jejunum [6]) of the same molecule?
Its Drug degradation is 1.97 nmol/min.

And the Drug degradation (Jejunum [7])?
Its Drug degradation is 3.96 nmol/min.

And the Km [8]?
The Km was 47.4 µM.

What about the Drug uptake (Jejunum [9]) of the same molecule?
Its Drug uptake is 34.2 nmol/g.

What about the Drug degradation [10] of the same molecule?
Its Drug degradation is 0.488 nmol/min.

And the CL (Jejunum [11])?
The CL was 2.44 nmol/min.

And the CL (Jejunum [12])?
Its CL is 1.01 nmol/min.

And the Km [13]?
Its Km is 47.3 µM.

And the “CL(app)” value (Jejunum [14])?
The value was 3.59 µL/min.

What about the Papp at 100 µM [15] of the same molecule?
The Papp at 100 µM was 38.7 ×10⁻⁶ cm/s.

And the Drug degradation [16]?
The Drug degradation was 4.46 nmol/min.

What about the Drug degradation (Jejunum [17]) of the same molecule?
Its Drug degradation is 2.05 nmol/min.

And the Stability [18]?
Its Stability is “Stable”.

What about the CL (Jejunum [19]) of the same molecule?
The CL was 43.2 µL/min.

What about the Papp at 100 µM [20] of the same molecule?
Its Papp at 100 µM is 54.2 ×10⁻⁶ cm/s.

What about the “CL(app)” value (Jejunum [21]) of the same molecule?
The value was 1.59 µL/min.

And the CL (Jejunum [22])?
The CL was 0.604 nmol/min.

What about the Papp at 100 µM [23] of the same molecule?
The Papp at 100 µM was 76 ×10⁻⁶ cm/s.

What about the CL (Jejunum [24]) of the same molecule?
Its CL is 19.5 µL/min.

And the Drug uptake (Jejunum [25])?
Its Drug uptake is 5.46 nmol/g.

And the Drug uptake (Jejunum [26])?
The Drug uptake was 0.147 nmol/min.
